The source of these data is ChEMBL document CHEMBL1671818, “Screening multicomponent reactions for X-linked inhibitor of apoptosis-baculoviral inhibitor of apoptosis protein repeats domain binder” (J Med Chem, 2011).

Test [1] has as its system MDA-MB-231. The test is described as follows: Cytotoxicity against human ER-negative MDA-MB-231 cells assessed as cell viability after 72 hrs. Format: functional, cell-based. The note with it: MDA-MB-231, 72 h. The essentials: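 MDA-MB-231 (ER-negative) kept in DMEM + 10% FBS at 37 °C, 5% CO2. Seeded at 5000 cells/well and left overnight, then exposed for 72 h to a range of compound concentrations in serum-free DMEM (final DMSO 0.1%). Viability read by ATPlite one-step luminescence, four replicates. IC50 obtained by curve fitting.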

Test [2] deals with T1, E3 ubiquitin-protein ligase XIAP (Homo sapiens, UniProt P98170). The test is described as follows: Inhibition of XIAP-Bir3 domain at 10 uM by TR-FRET assay. The essentials:
(§1)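 TR-FRET displacement. BIR3 protein (10 nM) and biotin-lc-GGIPVA SMAC peptide (10 nM) mixed with compound in DMSO, 1 h at 4 °C. Eu-antibody conjugate (5 nM) and APC-streptavidin (2 nM) then added, incubated overnight at 4 °C. Excitation 340 nm, emission 665 nm. Screen at 100, 10, 1 and 0.1 μM; actives run as 6–7-point dilutions in duplicate.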
For orientation: TR-FRET usually uses a lanthanide donor and a delayed reading to cut background.

Test [3] addresses T1, E3 ubiquitin-protein ligase XIAP. The test is described as follows: Inhibition of XIAP-Bir3 domain at 100 uM by TR-FRET assay. The essentials:
as §1

For test [4], the system named is Jurkat. The test is described as follows: Cytotoxicity against human Jurkat cells assessed as cell viability. Format: functional, cell-based.
Test [5] concerns the target T1, E3 ubiquitin-protein ligase XIAP. The test is described as follows: Inhibition of XIAP by FRET assay. The essentials: as §1
For test [6], the system named is RPMI-8226. The test is described as follows: Cytotoxicity against human RPMI8226 cells assessed as cell viability. Format: functional, cell-based.
For test [7], the target named is T1, E3 ubiquitin-protein ligase XIAP. The test is described as follows: Inhibition of XIAP by FP assay.
The target is the same in test [8]. The test is described as follows: Inhibition of XIAP-Bir3 domain by NMR titration. The essentials: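 NMR Kd. 1H chemical-shift changes of resolved BIR3 resonances (BIR3 at 100 μM) followed across ligand concentrations, at least six points. Kd from a nonlinear least-squares fit of fractional bound population versus total ligand, single-site model. 2D [15N,1H]HSQC acquired at 300 K.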

The target is the same in test [9]. The test is described as follows: Inhibition of XIAP-Bir3 domain by calorimetric titration assay. Put shortly:
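ITC at 25 °C. Purified XIAP BIR3 (100 μM) in the cell, compound (1 mM) in the syringe, both in degassed PBS pH 7.4. Blank-subtracted, normalized heats fitted to a single-site model; Kd taken as 1/Ka.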

T1 sequence (P98170 whole entry, the tested form may be a part): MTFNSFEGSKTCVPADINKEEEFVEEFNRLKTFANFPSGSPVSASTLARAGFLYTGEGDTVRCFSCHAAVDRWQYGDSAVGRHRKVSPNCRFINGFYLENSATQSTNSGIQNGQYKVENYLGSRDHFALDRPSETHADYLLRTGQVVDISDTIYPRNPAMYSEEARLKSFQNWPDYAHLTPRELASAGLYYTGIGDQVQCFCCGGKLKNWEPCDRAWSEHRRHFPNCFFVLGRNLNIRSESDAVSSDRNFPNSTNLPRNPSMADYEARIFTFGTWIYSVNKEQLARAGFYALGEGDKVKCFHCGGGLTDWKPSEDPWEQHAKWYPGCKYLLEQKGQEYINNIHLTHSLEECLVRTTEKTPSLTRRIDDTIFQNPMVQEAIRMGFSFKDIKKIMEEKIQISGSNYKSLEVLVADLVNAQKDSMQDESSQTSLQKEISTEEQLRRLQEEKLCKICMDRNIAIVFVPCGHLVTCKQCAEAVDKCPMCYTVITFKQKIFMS

In the case of `CC(C)[C@H](NC(=O)[C@H](C)N)C(=O)N1CCN(Cc2ccccc2)CC1C(=O)NC(c1ccccc1)c1ccccc1` (stereo partly specified), in test [1], the IC50 is 31 µM.
As to `CC(C)C(NC(=O)[C@H](C)N)c1nc(C(=O)NCc2ccccc2)c(-c2ccccc2)s1` (stereo partly specified), the inhibition in test [2] was 58%; in test [3] it was 97.2%. Moreover, the IC50 in [1] was greater than 50 µM.
Turning to `CC(C)[C@H](NC(=O)[C@H](C)N)C(=O)N1C(C(=O)NC(c2ccccc2)c2ccccc2)CSC1(C)C` (stereo in doubt; 9) [listing 1 of 2 here], the inhibition worked out at 15.8% in test [2] and 83.2% in test [3].
On to `COc1ccc(CCN2CCC[C@H]2CN(C(=O)Nc2ccccc2)[C@@H](CNC(=O)Nc2ccccc2)CC2CCCCC2)cc1`, for which, in [4], the IC50 was 5 µM.
As for `CN[C@@H](C)C(=O)NC1CCC[C@H]2SC[C@@H](C(=O)Nc3cc(C)nn3-c3ccccc3)N2C1=O` (stereo partly specified), the IC50 in [1] is 2 µM.
For `CC(C)C(NC(=O)[C@H](C)N)c1nc(C(=O)NCc2ccccc2)cs1` (stereo partly specified), the inhibition in [2] was 19.9%; in test [3], 23.4%. The IC50 in test [1] is greater than 50 µM.
For the compound `CC(C)[C@H](NC(=O)[C@H](C)N)C(=O)N1C(C(=O)NC(c2ccccc2)c2ccccc2)CSC1(C)C` (stereo in doubt; 9) [listing 2 of 2 here], the IC50 in test [1] was greater than 50 µM.
In the case of `CN[C@@H](C)C(=O)N[C@H](C(=O)N1CC[C@H]2CN(CCc3ccccc3)CC[C@H]21)C1CCCCC1`, the values for the IC50 in test [5] and in test [6] were 280 nM and 30 µM, respectively.
As to `CC(C)[C@H](NC(=O)[C@H](C)N)C(=O)N1CCCN(C2CCCCC2)CC1C(=O)NC(c1ccccc1)c1ccccc1` (stereo partly specified), the inhibition in [2] worked out at 15.6%; in [3] it was 82.5%. The IC50 in test [1] was greater than 50 µM.
In test [7], `CN[C@@H](C)C(=O)NC1CCC[C@H]2[C@@H](Cc3ccccc3)C[C@@H](C(=O)N[C@@H]3CCCc4ccccc43)N2C1=O` (stereo partly specified) had a Kd of 31 nM. Also, in test [1], the IC50 worked out at 0.026 µM.
Turning to `CCN1CCN(C(=O)[C@@H](NC(=O)[C@H](C)N)C(C)C)C(C(=O)NC(c2ccccc2)c2ccccc2)C1` (stereo partly specified), the values for the Kd in test [8] and in test [9] were 27.7 µM and 21.6 µM, respectively. The inhibition in test [2] is 77.2%; in test [3], 96.9%. The IC50 in [1] was greater than 50 µM.
As to `CC(C)[C@H](NC(=O)[C@H](C)N)C(=O)N1C(C(=O)NC(c2ccccc2)c2ccccc2)CSC1(C)C` (single isomer, unassigned; diastereomer A), the inhibition in test [2] amounted to 67.4%; in [3] it was 97.1%.
Take `CC(C)[C@H](NC(=O)[C@H](C)N)C(O)c1nnnn1CCc1ccccc1` (stereo partly specified): the figures for the inhibition in [2] and in test [3] were 15% and 20.7%, respectively. Moreover, the IC50 in test [1] was greater than 50 µM.
Regarding `CC(C)[C@H](NC(=O)[C@H](C)N)C(=O)N1C(C(=O)NC(c2ccccc2)c2ccccc2)CSC1(C)C` (stereo in doubt), the inhibition in test [2] is 16.7%; in [3], 83.6%.

For orientation: IC50 means the concentration at which inhibition is half-maximal. For orientation: inhibition means the percentage by which the read-out fell short of the control. Broadly, the Kd is the concentration at which binding is half-saturated.
